Screens from PubChem.
Cneo AK release: causes C. neoformans cell lysis; 0.2% of 360,000 active; adenylate kinase release luminescence, 4 h; normalised: neutral wells 0, clomiphene wells 100; lysis activity, % at 15 µM; AID 651654;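 active = mean lysis activity across replicates of at least 80%, whatever share of replicates individually reach that level; inactive = mean lysis activity below 80%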
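Material: C. neoformans cells | Amount: Yeast cell density of 5 × 10^6 cells/mL | Medium: Fresh YPD growth medium | Dosing: Single dose | Times: Static 4 h at 37 °C with compound, 1 h detection | Detection: AK luminescence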
SIRT5 inh: blocks human SIRT5 desuccinylation of peptide; Purified SirT5, succinyl-peptide AMC, trypsin-coupled fluorescence; Q9NXA8; inhibition, % at 15 µM; 1.1% of 330,000 active; in the data active = inhibition above about 15%
Target sequence (Q9NXA8 whole entry, looked up): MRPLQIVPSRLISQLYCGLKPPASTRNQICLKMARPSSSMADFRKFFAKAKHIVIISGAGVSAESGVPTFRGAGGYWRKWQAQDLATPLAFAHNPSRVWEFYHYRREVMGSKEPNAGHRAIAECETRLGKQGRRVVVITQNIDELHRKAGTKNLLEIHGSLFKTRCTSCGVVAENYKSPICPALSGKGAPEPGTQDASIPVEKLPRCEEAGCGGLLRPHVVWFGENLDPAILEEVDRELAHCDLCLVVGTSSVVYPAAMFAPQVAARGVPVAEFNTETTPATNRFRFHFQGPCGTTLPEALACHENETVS
S100A4 inh HTS: S100A4-myosin IIA interaction inhibition. 0.14% of 360,000 active. inhibition, % at 10.7 µM. S100A4/TAMRA-MyoIIA peptide fluorescence polarization. AID 652163. P26447;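 active = mean inhibition of at least 70% across replicates, with every replicate also reaching that level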
Target sequence (P26447 whole entry, looked up): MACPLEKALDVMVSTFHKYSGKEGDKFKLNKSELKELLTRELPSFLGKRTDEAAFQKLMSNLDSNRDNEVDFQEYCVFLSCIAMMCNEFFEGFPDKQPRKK
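incubation = readout 5 min after mixing, signal stable up to 60 min | system = S100A4 monomer protein | buffer or medium = HEPES pH 7.2 with CaCl2, KCl, NaCl, DTT, Triton | benchmarks = neutral control DMSO, positive control TFP | also added = fluorescent myosin IIA peptide, 5 nM | compound dosing = one concentration per compound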
PGC1a acetyl inh: modulators of PGC1a acetylation. U2OS PGC1a acetylation, AlphaScreen anti-acetyl-lysine; with virally co-expressed GCN5 acetyltransferase. inhibition, % at 15.6 µM. 0.17% of 350,000 active. AID 651687;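 active = every replicate shows inhibition of at least 40%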;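 note: 0% = neutral control wells and 100% = positive control wells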
Ecoli rRNA inh: inhibitors of bacterial rRNA selective over humanized ribosomes; AID 720706; 1.6% of 350,000 active; E. coli WT GFP vs humanized-ribosome RFP mutants, fluorescence, 24 h; hits give low values; DMSO median 0, no signal -100; GFP signal change (wild-type ribosome), % (no concentration beside the values);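 active = significant combined selectivity score with lowered wild-type GFP, culture density cut under 30%, mutant RFP and density less affected; inactive = any of these conditions unmet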
C2C12 statin: suppression of simvastatin myotoxicity; C2C12 myotubes + simvastatin, ATP luminescence, 48 h; scaled: DMSO 0, geranylgeraniol control 100; rescue of ATP level, % at 7.49 µM; 0.78% of 330,000 active; AID 602340;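 active = mean ATP rescue above about 67%, or every replicate alone reaching that limit, limit read from the data, passing the limit was not always enough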;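 note: myotubes were challenged with 10 µM simvastatin during compound exposure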
* hit, by the source's call; . = no result shown. An excerpt weighted towards active compounds, which were near 3% of everything screened.

SMILES | Cneo AK release | SIRT5 inh | S100A4 inh HTS | PGC1a acetyl inh | Ecoli rRNA inh | C2C12 statin
O=S(=O)(c1cccs1)N1CCCCN2[C@@H](CO)[C@@H](c3ccc(C4=CCCCC4)cc3)[C@@H]2C1 | -2 | -2 | 21 | -21 | . | .
O=C(NC1CCCC1)[C@H]1[C@H](CO)[C@H]2Cn3c(ccc(-c4cccnc4)c3=O)[C@H]2N1CCc1ccccc1 | . | . | . | . | -5 | -6
COC(=O)c1ccc(COc2ccc(C)cc2[N+](=O)[O-])o1 | -1 | 1 | -3 | 14 | -24* | .
CCCC(=O)Nc1ccc2c(c1)OC[C@@H](C)N(CCC)C[C@@H](C)[C@@H](OC)CN(C)C2=O | 2 | -4 | -8 | -2 | 4 | 6
O=Cc1cn(CCOc2ccccc2F)c2ccccc12 | -8 | -5 | 11 | 3 | -42* | 8
Cc1ccnc(NC(=O)CCC(=O)N(CC(=O)NCc2ccc(F)cc2)CC2CCCO2)c1 (stereo not drawn) | -1 | -1 | 1 | . | -4 | -9
COc1ccc(S(=O)(=O)N(C)C[C@H]2OCCCC[C@@H](C)Oc3ccc(NS(=O)(=O)c4cn(C)cn4)cc3C(=O)N([C@H](C)CO)C[C@@H]2C)cc1 | 3 | 1 | -2 | -9 | -1 | .
COc1ccc(/C=N/NC(=O)c2cc(C34CC5CC(CC(C5)C3)C4)[nH]n2)cc1OC | . | 6 | -5 | . | 4 | .
Clc1ccc2nc(CSc3nncn3-c3ccccc3)cn2c1 | 4 | . | . | 5 | . | 2
O=C(NCc1ccncc1)c1ccc(Cl)c(S(=O)(=O)N2CCCCC2)c1 | . | 18* | 1 | -5 | 1 | .
Cc1nc(SCc2cccc(C(=O)O)c2)nc2c1CCCC2 | . | 52* | 2 | -5 | -8 | -3
C[C@@H]1CN([C@@H](C)CO)C(=O)c2cc(NC(=O)Cc3cn(C)c4ccccc34)ccc2O[C@@H]1CN(C)S(=O)(=O)c1cccs1 | 0 | 1 | 5 | 4 | -2 | 38
C[C@H]1CN([C@@H](C)CO)S(=O)(=O)c2ccc(C3=CCCCC3)cc2O[C@@H]1CN(C)C(=O)Nc1ccc2c(c1)OCO2 | 5 | 13 | 1 | -9 | 2 | -23
O=S(=O)(Nc1ccccc1)c1cccc2nonc12 | 0 | -2 | 0 | . | 14 | 3
COc1ccccc1/C=C/C(=O)NC(=S)NCC1CCCO1 (stereo not drawn) | 4 | -3 | 3 | 10 | -25* | 6
CNC(=O)CC1C(=O)N(c2ccc(F)cc2)C(=S)N1NC(=O)c1ccc(Cl)cc1 (stereo not drawn) | 0 | -5 | -10 | -3 | -11 | 5
C=CCn1c(SCC(=O)c2ccc(O)c(O)c2)nnc1-c1ccc(C)cc1 | 1 | 44* | 4 | . | -1 | 12
CCC(=O)c1ccc(OCCn2cnc3ccccc32)cc1 | . | -23 | -1 | 4 | -34* | .
COC(=O)C1=C(C)N(Cc2ccc(F)cc2)C(=S)NC1c1cccc(OC)c1 (stereo not drawn) | . | -1 | -2 | . | -22* | .
COc1cccc(/C=N/NC(=O)c2c(-c3ccccc3)noc2C)c1OC | 1 | -10 | -3 | . | -20* | 1
CC(C)CN(CC(C)C)c1nn[nH]n1 | -2 | . | 9 | -1 | 5 | 114*
O=C(N/N=C/c1ccc(O)cc1)Nc1cccc2nsnc12 | . | -3 | 23 | 16 | -31* | .
CO[C@H]1CN(C)C(=O)c2cc(NS(=O)(=O)CC(F)(F)F)ccc2OC[C@@H](C)N(CC2CCCCC2)C[C@@H]1C | -1 | 15 | -3 | 8 | -4 | 21
O=C(C[C@H]1C=C[C@H](NC(=O)C2CCOCC2)[C@H](CO)O1)NCC1CCCCC1 | 1 | -2 | 7 | -13 | -8 | -6
